# High-throughput results deposited in PubChem BioAssay by several laboratories.
# MC4R barr agon = agonists of human melanocortin 4 receptor (MC4R) beta-arrestin; actives 0.98% (n = 360,000); activation, % at 8.9 µM; P32245; AID 540308; U2OS MC4R beta-arrestin complementation, luminescence; percent of melanotan II response, DMSO zero;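 active means activation above a per-plate cutoff, the mean activation of sample wells on that plate plus 3 SD, cut at about 8% in these data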
# ANO1 block = blocks the mouse calcium-activated chloride channel TMEM16A; Q8BHY3; HEK293 TMEM16A/YFP iodide influx fluorescence, ionomycin; normalized B-score (activity score, 25-100; higher = stronger inhibition) at 10 µM; actives 1.2% (n = 310,000); AID 588511;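 active means ratio plate-corrected score three or more library SD toward inhibition, starting fluorescence score within five deviations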;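 further: score derived from kinetic fluorescence span divided by baseline fluorescence per well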
# HTR2A ag = activates the mouse 5-HT2A serotonin receptor; CHO-K1 mHTR2A beta-arrestin complementation, luminescence; percent of 30 µM serotonin response; activation, % at 7.6 µM; P35363; actives 0.66% (n = 360,000);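 active means activation above a run cutoff, the mean activation of all tested compounds plus 3 SD, cut at about 14% in these data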;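 further: 0% = plate median of compound wells and 100% = 30 µM serotonin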
# MC4R antagonist = antagonists of human melanocortin 4 receptor (MC4R) | P32245 | MC4R-expressing cells, MTII-stimulated cAMP, LANCE TR-FRET | inhibition, % at 6.5 µM | actives 0.48% (n = 360,000) | AID 540295;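 active means inhibition above its plate's cutoff, the mean of tested wells on that plate plus 3 SD, cut at about 29% in these data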;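 further: 0% = Melanotan II alone and 100% = Melanotan II plus saturating MCL0020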
#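 material = U2OS cells stably expressing human melanocortin 4 receptor (MC4R) | also added = Melanotan II challenge | dosing = single nominal compound dose of 6.5 µM | detection = TR-FRET with Eu-cAMP and labeled anti-cAMP, 671 nm | replication = singlicate | timing = compound 30 min, challenge 1 h, detection 1 h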
# TMEM16A act = activates or potentiates the mouse TMEM16A chloride channel; B-score at 10 µM; Q8BHY3; actives 0.3% (n = 340,000); HEK293 TMEM16A/YFP-H148Q/I152L, iodide quench fluorescence; hits give low values; AID 623877;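 active means fluorescence-ratio B-score plate-corrected deviation score at least 3 library SD below zero, with starting fluorescence score within 5 deviations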;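 further: channel opened by trigger with iodide after compound preincubation; score built on the fluorescence ratio of max minus min over baseline; more negative score means more quench and so TMEM16A activation or potentiation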
# MIN6 prolif = inducers of beta-cell replication in MIN6 cells. MIN6 cells proliferation, ATPlite luminescence, 48 h; cells starved in 0.2% serum; 100% = growth in 10% serum. proliferation, % at 10 µM. actives 0.29% (n = 330,000). AID 2380;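 active means compounds whose signal lies at least 3.5 SD above the mean of all wells on their plate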;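 further: 0% = DMSO-treated cells in low-serum medium and 100% = 10% serum control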
# TMEM16A reconf = re-confirmation of mouse TMEM16A chloride channel inhibitors; shares compounds with ANO1 block; HEK293 TMEM16A/YFP-H148Q, iodide quench fluorescence; ionomycin added to raise cell calcium; inhibition, % at 10 µM; actives 39% (n = 2,300); AID 652189;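 active means mean duplicate percent inhibition, scaled so buffer wells are 0 and the reference blocker 100, over three buffer SD above buffer mean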
# TMEM16A Ca cntr = counter-screen for TMEM16A inhibitors: effect on calcium mobilization; shares compounds with ANO1 block; TMEM16A/YFP HEK293, Fluo4 calcium mobilization; calcium response (% of ionomycin), % at 10 µM; actives 2% (n = 2,300); AID 652231;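 active means duplicate-averaged calcium signal over 20% of the ionomycin maximum, relative to buffer baseline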;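 further: each well's signal is peak minus trough fluorescence divided by its pre-addition baseline; 0% = buffer wells and 100% = ionomycin wells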
# Parental YFP cnt = acts in parental YFP-HEK293 cells lacking TMEM16A, counter-screen | shares compounds with ANO1 block | 2,300 tested, under 10 active | YFP ratio F(max-min)/F0 at 10 µM | iodide YFP quench, ionomycin;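 active means yellow fluorescent protein signal ratio exceeding the buffer control mean by over 5 SD of those controls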;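 further: ratio is mean of duplicate wells from kinetic YFP trace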
# ClC-1 rat inh = blocks the rat ClC-1 voltage-dependent chloride channel | shares compounds with ANO1 block | CHO ClC-1-YFP, iodide influx fluorescence quench; iodide control reads 0, buffer control 100 | ratio percent, % at 10 µM | 2,300 tested, under 10 active | AID 652236;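 active means duplicate-mean ratio percent above the mean of iodide-only control wells, which defines zero, plus 5 of their SD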;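 further: higher percent means stronger block of ClC-1 iodide influx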
# Target sequence (P35524 whole entry, looked up): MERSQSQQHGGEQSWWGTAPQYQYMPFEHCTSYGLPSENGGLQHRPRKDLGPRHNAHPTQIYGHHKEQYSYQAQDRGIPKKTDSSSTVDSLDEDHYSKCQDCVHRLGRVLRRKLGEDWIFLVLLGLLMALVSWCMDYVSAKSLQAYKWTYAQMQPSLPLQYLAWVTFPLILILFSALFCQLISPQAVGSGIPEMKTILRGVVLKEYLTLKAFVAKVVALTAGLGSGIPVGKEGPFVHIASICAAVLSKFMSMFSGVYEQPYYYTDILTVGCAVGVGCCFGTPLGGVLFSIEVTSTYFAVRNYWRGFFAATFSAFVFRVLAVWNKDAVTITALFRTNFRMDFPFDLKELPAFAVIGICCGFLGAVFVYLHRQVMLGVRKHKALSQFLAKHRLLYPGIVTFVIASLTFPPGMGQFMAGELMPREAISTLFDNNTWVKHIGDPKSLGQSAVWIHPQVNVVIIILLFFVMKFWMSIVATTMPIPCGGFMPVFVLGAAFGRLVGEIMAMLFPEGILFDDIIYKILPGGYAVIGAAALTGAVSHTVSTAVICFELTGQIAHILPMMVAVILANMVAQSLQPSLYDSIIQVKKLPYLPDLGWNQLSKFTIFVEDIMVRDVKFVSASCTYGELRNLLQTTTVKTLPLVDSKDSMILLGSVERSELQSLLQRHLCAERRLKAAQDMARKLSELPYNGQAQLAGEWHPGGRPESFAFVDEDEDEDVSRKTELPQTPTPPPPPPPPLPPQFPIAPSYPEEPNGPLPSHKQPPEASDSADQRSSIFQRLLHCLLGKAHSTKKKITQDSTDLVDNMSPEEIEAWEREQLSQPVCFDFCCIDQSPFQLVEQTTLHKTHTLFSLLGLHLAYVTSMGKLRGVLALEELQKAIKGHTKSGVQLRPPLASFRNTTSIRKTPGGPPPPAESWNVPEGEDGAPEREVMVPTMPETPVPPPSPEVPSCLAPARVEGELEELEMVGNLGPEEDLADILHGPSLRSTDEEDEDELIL
# * hit, by the source's call; i = inactive; · = not tested or not shown. A selection: hits, their analogues and other compounds. The true share with any hit is near 3.4%.
SMILES,MC4R barr agon,ANO1 block,HTR2A ag,MC4R antagonist,TMEM16A act,MIN6 prolif,TMEM16A reconf,TMEM16A Ca cntr,Parental YFP cnt,ClC-1 rat inh
O=C(COC(=O)Cc1ccc(S(=O)(=O)N2CCOCC2)s1)Nc1ccccc1,-1,·,-7,17,i,0,·,·,·,·
COc1ccc(NC(=O)c2cc(-c3cc(C)cc(C)c3O)n[nH]2)cc1Cl,4,100*,4,12,i,-6,i,i,-1.1,1
COc1ccc(Br)cc1CN1CCCCCCC1,-1,i,0,20,i,-2,·,·,·,·
Cc1cc(C)cc(C(=O)N2CCC(CCC(=O)NC3CC3)CC2)c1,0,i,-5,3,i,-1,·,·,·,·
Cc1cc(O)c(-c2cc(C(=O)Nc3ccc(S(=O)(=O)N4CCOCC4)cc3)[nH]n2)cc1C,-2,i,-8,17,i,-4,·,·,·,·
COc1ccc(-c2cc(-c3ccc(OC)cc3)c(C#N)c(SC)n2)cc1,-3,i,0,4,i,-2,·,·,·,·
CCN1CCN(c2nnc(-c3ccccc3)c3ccccc23)CC1,0,i,-4,6,i,3,·,·,·,·
COCC(=O)Nc1ccc(C)c(Cl)c1,0,100*,-3,-4,i,-1,i,i,-1,-4
Cc1cc(C(=O)CSc2nc3ccccc3o2)c(C)n1CC1CCCO1 (centres undefined),0,100*,1,4,i,-6,i,i,-1.1,-24
Cc1ccc(C(=O)COC(=O)CCC(=O)Nc2cccc(Cl)c2)cc1[N+](=O)[O-],0,100*,4,9,i,-2,i,i,-0.91,-14
CC(C)c1ccc(N(C(=O)c2snc(C(N)=O)c2N)C(C(=O)NC2CCCC2)c2ccncc2)cc1 (centres undefined),3,i,-5,18,i,-1,·,·,·,·
COC(=O)c1ccc2nc(-c3ccc(OC)c(OC)c3)c(Cc3cccc(F)c3)n2c1,·,·,6,·,·,·,·,·,·,·
NC(=O)c1ccsc1NC(=O)COc1ccccc1,-3,25*,-4,14,i,-4,i,i,-0.9,-9
O=c1c2c([nH]c3ccccc13)CCCCCC2,1,25*,5,8,i,-2,i,i,-1.1,-14
O=S(=O)(c1ccc(Oc2ccc(Cl)cc2)nc1)N1CCOCC1,-1,i,6,0,i,-5,·,·,·,·
O=C(OCC(=O)N1CCc2ccccc21)c1n[nH]c(=O)c2ccccc12,-2,·,3,-1,i,-5,·,·,·,·
CC(C)(NO)/C(=N/O)c1cccs1,-2,25*,0,16,i,1,i,i,-1.1,-4
Cc1ccc(S(=O)(=O)N2CCN(C(=O)CCC(=O)NCc3cccc(C(F)(F)F)c3)CC2)cc1,-2,25*,-3,12,i,-1,i,i,-1.2,-20
CCN(CC)S(=O)(=O)c1cccc(C(=O)OCC(=O)c2ccc3c(c2)NC(=O)CO3)c1,1,25*,-3,6,i,1,i,i,-1.1,-2
COc1ccc(CNC(=O)c2cn(Cc3ccc(S(=O)(=O)N(C)C)cc3)c(=O)s2)cc1,1,·,7,-5,·,·,·,·,·,·
Cc1cc(=O)oc2cc(OCC(O)CN3CCN(c4ccccc4)CC3)ccc12 (centres undefined),2,i,3,-8,i,0,·,·,·,·
CCSc1nnc(NC(=O)c2csc(C)c2)s1,0,i,-5,4,i,-3,·,·,·,·
Fc1ccc(-c2cc(C(F)(F)C(F)F)[nH]n2)cc1,-1,100*,-9,2,i,0,54%*,i,-1.1,-7
Cc1cc(C(=O)Cn2nnc(-c3ccc(Cl)cc3)n2)c(C)n1CC1CCCO1 (centres undefined),-1,25*,-1,2,i,-4,22%*,i,-0.85,-12
Cc1cc(C(F)(F)F)c(C#N)c(N2CCOCC2)n1,-2,100*,3,6,i,0,i,i,-1.2,-12
SMILES,MC4R barr agon,ANO1 block,HTR2A ag,MC4R antagonist,TMEM16A act,MIN6 prolif,TMEM16A reconf,TMEM16A Ca cntr,Parental YFP cnt,ClC-1 rat inh
Cc1onc(-c2c(F)cccc2Cl)c1C(=O)Nc1nc2c(s1)CCCC2,1,100*,-5,8,i,-2,i,i,-1,-9
COc1ccc(/C=N/NC(=O)CN(Cc2ccccc2)S(=O)(=O)c2ccc3c(c2)OCCO3)cc1,-2,i,-1,10,i,0,·,·,·,·
COc1ccccc1CNC(=O)N1CCN(c2ccccc2Cl)CC1,0,i,-1,15,i,3,·,·,·,·
CCCCCOC(=O)C1C(c2ccccc2)C(C(=O)O)C1c1ccccc1 (centres undefined),-1,25*,0,3,i,0,i,i,-1.3,-5
O=C1NC[C@H](CCCCN2C[C@H](Cc3ccccc3)N(CCc3ccc(O)cc3)C(=O)C2=O)N(CCc2ccccc2)C1=O,·,·,2,·,·,·,·,·,·,·
CCCCC1CC(C)(C(=O)CSc2nc3ccccc3s2)OC1=O (centres undefined),2,100*,-4,-3,i,-1,30%*,i,-1,-2
O=C1C=C(c2ccc3cc[nH]c3c2)C[C@@H](c2ccc3c(c2)OCO3)C1,0,·,0,-6,i,-5,·,·,·,·
O=C(Nc1cccc(S(=O)(=O)N2CCCCC2)c1)Nc1ccc(Cl)cc1Cl,-2,100*,-1,21,i,-6,i,i,-0.89,-18
Cc1noc(C)c1COc1cccc(C(=O)NCCc2c[nH]c3ccccc23)c1,-3,25*,13,-3,i,1,i,i,-1.1,-3
